From PubChem BioAssay
Hits are enriched below; roughly 0.99% of the tested compounds scored in any of these assays.
Rce1 inh: yeast Rce1p protease inhibitors, primary screen, biochemical, fluorescence, cell-free homogeneous; calls only; 0.27% of 290,000 active; CAAX prenyl protease 2 (Saccharomyces cerevisiae (strain ATCC 204508 / S288c)), Q03530; yeast membranes, quenched prenylated peptide cleavage fluorescence;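 active = fall in fluorescence gain of 50% or more versus controls, with final raw signal at or below 3038400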
AI-2 QS modul: Vibrio harveyi AI-2 quorum sensing modulators, primary screen, JMH597 strain, luminescence/OD600 ratio | activity change, % at 7.5 µM | 0.4% of 300,000 active | Vibrio harveyi JMH597 AI-2 luminescence/OD600 ratio, 9 h; stronger effect = lower value; strain lacks LuxN and CqsS sensors; 0 = neutral-control median; in the data active = activity change below about -75%, passing the limit was not always enough;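 note: luminescence divided by OD600 gain over 9 h not by final OD600 alone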
Dyrk1A ADPGlo: rat Dyrk1A kinase inhibitors, primary screen, biochemical, single point, plate reader. Dual specificity tyrosine-phosphorylation-regulated kinase 1A (Rattus norvegicus), Q63470. inhibition, % at 12.5 µM. 0.43% of 310,000 active. AID 504441, 2011. ADP-Glo luminescence, NFATc1 peptide; in the data active = inhibition above about 50%
GSK3beta inhib: human GSK3beta kinase inhibitors, primary screen, biochemical, cell-free homogeneous, HTS. Glycogen synthase kinase-3 beta (Homo sapiens), P49841. GST-GSK3beta kinase, ADP-Glo luminescence, 60 min; stronger effect = lower value. activity score (negative = inhibition), % at 10 µM. 0.038% of 300,000 active;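 active = more than half of replicate wells score below -50%, meaning over 50% inhibition versus plate controls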
Target sequence (P49841 whole entry, looked up): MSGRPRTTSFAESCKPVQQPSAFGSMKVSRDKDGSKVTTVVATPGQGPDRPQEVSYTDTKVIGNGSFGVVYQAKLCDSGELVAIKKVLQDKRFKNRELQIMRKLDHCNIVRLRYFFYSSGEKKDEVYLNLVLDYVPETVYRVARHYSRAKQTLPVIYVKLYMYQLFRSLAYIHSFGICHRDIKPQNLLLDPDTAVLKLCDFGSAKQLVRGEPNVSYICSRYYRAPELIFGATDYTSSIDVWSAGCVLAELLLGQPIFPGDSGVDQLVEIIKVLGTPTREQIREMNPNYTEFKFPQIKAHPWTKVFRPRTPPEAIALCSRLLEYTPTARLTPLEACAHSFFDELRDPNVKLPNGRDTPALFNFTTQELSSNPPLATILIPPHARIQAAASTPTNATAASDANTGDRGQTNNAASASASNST
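Test system: GST-tagged human GSK3beta kinase, cell-free; evaluation: activity score scaled between in-plate DMSO and GW8510 controls; measured by: ADP-Glo luminescence; incubation: 60 min reaction, RT; benchmarks: DMSO and 20 µM GW8510; reagent: peptide substrate plus 25 µM ATP (final); medium: Tris/MgCl2 kinase buffer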
STK33 kinase inh: inhibitors of purified STK33 kinase, primary screen, biochemical, ADP-Glo luminescence, homogeneous, cell-free | 0.073% of 320,000 active | Serine/threonine-protein kinase 33 (Homo sapiens), Q9BYT3 | inhibition, % at 10 µM | MBP phosphorylation;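 active = inhibition at or above 25%, using the most active replicate where run in duplicate; inactive = inhibition below 25%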
GSK3A inh: blockers of GSK3A enzyme activity – biochemical, luminescence, cell-free homogeneous, HTS, primary screen; GSK-3 alpha kinase, ADP-Glo luminescence, 60 min; inhibition, % at 10 µM; 0.1% of 320,000 active; Glycogen synthase kinase-3 alpha (Homo sapiens), P49840;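 active = more than half of replicates show inhibition above 20%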;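 note: GST-tagged GSK-3 alpha with peptide substrate and 25 µM ATP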
A number is an active result.

For Cc1ccc(-c2cc(-c3ccc(C)cc3)[n+](-c3ccccc3)c(-c3ccc(C)cc3)c2)cc1 the results were Rce1 inh active, AI-2 QS modul inactive, Dyrk1A ADPGlo inactive, GSK3beta inhib inactive, STK33 kinase inh inactive and GSK3A inh inactive.
N#CSCC(=O)N1c2ccccc2CCc2ccccc21 was read as Rce1 inh inactive, AI-2 QS modul -76, Dyrk1A ADPGlo inactive, GSK3beta inhib inactive, STK33 kinase inh inactive and GSK3A inh inactive.
For CC(C)Sc1nnc([C@@H](N)Cc2c[nH]c3ccccc23)o1 the results were Rce1 inh inactive, AI-2 QS modul inactive, Dyrk1A ADPGlo inactive, GSK3beta inhib inactive, STK33 kinase inh inactive and GSK3A inh inactive.
For c1ccc(CCCN2CCN(CCOC(c3ccccc3)c3ccccc3)CC2)cc1 the results were Rce1 inh active, AI-2 QS modul inactive, Dyrk1A ADPGlo inactive, GSK3beta inhib inactive, STK33 kinase inh inactive and GSK3A inh inactive.
`CC1=C(O)C(=O)C=C2C1=CC=C1C2(C)CCC2(C)C3CC(C)(C(=O)O)CCC3(C)CCC12C` (stereo not drawn) gave Dyrk1A ADPGlo inactive.
`c1ccc(-c2cc(-c3ccccc3)[n+](-c3ccccc3)c(-c3ccccc3)c2)cc1` gave Rce1 inh inactive, AI-2 QS modul inactive, Dyrk1A ADPGlo inactive, GSK3beta inhib inactive, STK33 kinase inh inactive and GSK3A inh inactive.
Screening NC(=O)CSc1nnc([C@@H](N)Cc2c[nH]c3ccccc23)o1 returned Rce1 inh inactive, AI-2 QS modul inactive, Dyrk1A ADPGlo inactive, GSK3beta inhib inactive, STK33 kinase inh inactive and GSK3A inh 52.
Screening O=C1NC(=S)NC(=O)C12C(c1ccccc1)NC(=S)NC2c1ccccc1 (stereo not drawn) returned Rce1 inh inactive, AI-2 QS modul inactive, Dyrk1A ADPGlo inactive and GSK3beta inhib inactive.
Screening O=C1CN=C(c2ccccc2)c2ccccc2N1 returned Rce1 inh inactive, AI-2 QS modul inactive, Dyrk1A ADPGlo inactive, GSK3beta inhib inactive, STK33 kinase inh inactive and GSK3A inh inactive.
`CCN(CC)C(=O)c1ccc(NC(=O)CCCSc2ccccc2)cc1` gave Rce1 inh inactive, AI-2 QS modul inactive, Dyrk1A ADPGlo inactive, GSK3beta inhib inactive, STK33 kinase inh inactive and GSK3A inh inactive.
Screening CCN(CC)C(=O)c1ccc(NC(=O)Nc2ccccc2F)cc1 returned Rce1 inh inactive, AI-2 QS modul inactive, Dyrk1A ADPGlo inactive, GSK3beta inhib inactive, STK33 kinase inh 28 and GSK3A inh inactive.
For Cc1ccc(-c2cc(-c3ccccc3)cc(-c3ccccc3)[n+]2-c2ccccc2)cc1 the results were Rce1 inh active, AI-2 QS modul inactive, Dyrk1A ADPGlo inactive, GSK3beta inhib inactive, STK33 kinase inh inactive and GSK3A inh inactive.
CCc1cc2c(s1)NC(=O)CN=C2c1cccs1 was read as Rce1 inh inactive, AI-2 QS modul inactive, Dyrk1A ADPGlo inactive, GSK3beta inhib inactive, STK33 kinase inh inactive and GSK3A inh 76.
For CCCCn1c(O)c(C(C)=NCCCn2ccnc2)c(=O)[nH]c1=O the results were Rce1 inh inactive, AI-2 QS modul inactive, Dyrk1A ADPGlo inactive, GSK3beta inhib inactive, STK33 kinase inh inactive and GSK3A inh 54.
Screening CCCCn1c(O)c(C=NCCCn2ccnc2)c(=O)[nH]c1=O returned Rce1 inh inactive, AI-2 QS modul inactive, Dyrk1A ADPGlo inactive, GSK3beta inhib inactive, STK33 kinase inh inactive and GSK3A inh 68.
For CN(C)[C@@H]1C(=O)C(C(N)=O)=C(O)[C@@]2(O)C(=O)C3=C(O)c4c(O)cccc4[C@@](C)(O)C3[C@H](O)C12 (stereo partly drawn) the results were Rce1 inh inactive, AI-2 QS modul -82, Dyrk1A ADPGlo inactive, GSK3beta inhib inactive, STK33 kinase inh inactive and GSK3A inh inactive.
For COc1ccc2c(C)c(CC(=O)N3C[C@H]4C[C@@H](C3)c3cccc(=O)n3C4)c(=O)oc2c1C the results were Rce1 inh inactive, AI-2 QS modul inactive, Dyrk1A ADPGlo inactive, GSK3beta inhib inactive, STK33 kinase inh inactive and GSK3A inh inactive.
O=C(COc1ccc2ccc(=O)oc2c1)N1CCC(C(=O)O)(c2ccccc2)CC1 was read as Rce1 inh active, AI-2 QS modul inactive, Dyrk1A ADPGlo inactive, GSK3beta inhib inactive, STK33 kinase inh inactive and GSK3A inh inactive.
For COCCNC(=O)c1c(N)n(Cc2ccco2)c2nc3ccccc3nc12 the results were Rce1 inh inactive, AI-2 QS modul inactive, Dyrk1A ADPGlo inactive, GSK3beta inhib inactive, STK33 kinase inh inactive and GSK3A inh inactive.
COCCCn1c(N)c(C(=O)NCc2ccco2)c2nc3ccccc3nc21 was read as Rce1 inh active, AI-2 QS modul inactive, Dyrk1A ADPGlo inactive, GSK3beta inhib inactive, STK33 kinase inh inactive and GSK3A inh inactive.
Cn1cc(C(=O)OCC(=O)NC2CCCCC2)c2ccccc21 was read as Dyrk1A ADPGlo inactive, STK33 kinase inh inactive and GSK3A inh inactive.
`Cc1ccnc(-n2c(-c3ccco3)nc3ccccc3c2=O)c1` gave Rce1 inh active, AI-2 QS modul inactive, GSK3beta inhib inactive, STK33 kinase inh inactive and GSK3A inh inactive.
Screening CN1C(=O)c2ccccc2NC(=O)[C@]12O[C@@H]2c1ccccc1 returned Rce1 inh active, AI-2 QS modul inactive, Dyrk1A ADPGlo inactive, GSK3beta inhib inactive, STK33 kinase inh inactive and GSK3A inh inactive.
For O=C1Nc2ccccc2/C1=C/c1nc2ccccc2c(=O)n1-c1ccc(O)cc1 the results were Rce1 inh inactive, AI-2 QS modul inactive, Dyrk1A ADPGlo inactive, GSK3beta inhib inactive, STK33 kinase inh inactive and GSK3A inh inactive.
For COC(=O)C1=C(c2ccc(F)cc2F)C[C@@H]2CC[C@H]1N2C(=O)N1CCCCC1 the results were Dyrk1A ADPGlo inactive, STK33 kinase inh inactive and GSK3A inh inactive.
`CCCCn1c(O)c(C(CC)=NCCCn2ccnc2)c(=O)[nH]c1=O` gave Rce1 inh inactive, AI-2 QS modul inactive, GSK3beta inhib inactive, STK33 kinase inh inactive and GSK3A inh inactive.
For COC(=O)C1=C(c2ccc(F)cc2OCc2ccccc2)C[C@@H]2CC[C@H]1N2C(=O)N1CCC(O)CC1 the results were Dyrk1A ADPGlo inactive, STK33 kinase inh inactive and GSK3A inh inactive.
O=C1Nc2ccccc2/C1=C/c1cnc[nH]1 was read as Rce1 inh inactive, AI-2 QS modul inactive, Dyrk1A ADPGlo inactive, GSK3beta inhib inactive, STK33 kinase inh 37 and GSK3A inh 79.
For COC(=O)C1=C(C(=O)OC)C2OC1c1cc3ccccc3cc12 the results were Dyrk1A ADPGlo inactive.
